From ChEMBL document CHEMBL4041548, “Ester Prodrugs of IHVR-19029 with Enhanced Oral Exposure and Prevention of Gastrointestinal Glucosidase Interaction” (ACS Med Chem Lett, 2017)
Activity calls are given as the source filed them. No cut-off for these calls is given here.

Tests used:
[1] = Inhibition of endoplasmic reticulum alpha-glucosidase in HEK293 cells infected with DENV assessed as reduction in viral infection; assay type: cell-based; details: Homo sapiens
[2] = Cmax in BALB/c mouse at 100 mg/kg, po administered as single dose by LC-MS/MS analysis; assay type: ADME, organism-based; set-up: dose 100 mg/kg, route oral; details: in vivo
Procedure, shortened: (§1)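 Male BALB/c mice dosed with the prodrugs or the parent orally (25 or 100 mg/kg) or intravenously (5 mg/kg). The parent compound was quantified in plasma and PK parameters were derived from it. The first sampling point was 5 min post-dose, and prodrugs were tracked up to 4 h.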

[3] = Stability in simulated intestinal fluid assessed as parent compound remaining at 5 uM measured after 4 hrs by LC-MS/MS analysis
Procedure, shortened: (§2)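 Chemical stability assessed by incubation in simulated gastric fluid and simulated intestinal fluid; percent of compound remaining was measured.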

[4] = Metabolic stability in mouse plasma assessed as parent compound remaining at 5 uM measured after 2 hrs by LC-MS/MS analysis; assay type: ADME, cell-free; details: read-out: Stability
Procedure, shortened: (§3)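 Compounds incubated in human or mouse plasma for 2 h. Percent remaining and percent conversion to the parent were determined.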

[5] = Stability in simulated gastric fluid assessed as parent compound remaining at 5 uM measured after 4 hrs by LC-MS/MS analysis; procedure, shortened: as §2
Liver [6] = test: Metabolic stability in pooled human liver microsomes assessed as parent compound remaining at 200 uM measured after 60 mins by LC-MS/MS analysis; assay type: ADME, microsome; details: microsomes, 1 h, 200 µM
Procedure, shortened: (§4)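 Prodrugs or parent incubated in pooled human or mouse liver microsomes for up to 60 min, with or without cofactor. Percent remaining and percent conversion to the parent were measured.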

Mus musculus [7] = test: AUC(0 to infinity) in BALB/c mouse at 100 mg/kg, po administered as single dose by LC-MS/MS analysis; assay type: ADME, organism-based; set-up: dose 100 mg/kg, time infinity, route oral; details: in vivo
Liver [8] = test: Half life in pooled human liver microsomes at 200 uM by LC-MS/MS analysis; assay type: ADME, microsome; details: microsomes, 200 µM; procedure, shortened: as §4
Liver [9] = test: Half life in pooled mouse liver microsomes at 200 uM by LC-MS/MS analysis; assay type: ADME, microsome; details: microsomes, 200 µM; procedure, shortened: as §4
[10] = Tmax in BALB/c mouse at 25 mg/kg, po administered as single dose by LC-MS/MS analysis; assay type: ADME, organism-based; details: in vivo; procedure, shortened: as §1
[11] = Half life in BALB/c mouse at 100 mg/kg, po administered as single dose by LC-MS/MS analysis; assay type: ADME, organism-based; details: in vivo; procedure, shortened: as §1
[12] = Inhibition of pig liver endoplasmic reticulum alpha glucosidase-1 using 4-methylumbelliferyl-alpha-D-glucoside as substrate measured after 90 mins by fluorescence analysis; set-up: species or system Sus scrofa
Mus musculus [13] = test: AUC(0 to infinity) in BALB/c mouse at 5 mg/kg, iv as bolus administration by LC-MS/MS analysis; assay type: ADME, organism-based; set-up: dose 5 mg/kg, time infinity, route intravenous; details: in vivo
[14] = Clearance in BALB/c mouse at 5 mg/kg, iv as bolus administration by LC-MS/MS analysis; assay type: ADME, organism-based; details: in vivo; procedure, shortened: as §1
[15] = Tmax in BALB/c mouse at 100 mg/kg, po administered as single dose by LC-MS/MS analysis; assay type: ADME, organism-based; details: in vivo; procedure, shortened: as §1
Bos taurus = species on record: Bos taurus; test: Inhibition of endoplasmic reticulum alpha-glucosidase in MDBK cells infected with Bovine Viral Diarrhea virus assessed as reduction in BVDV envelope glycoprotein E2 level at 3 to 100 uM by immunoblot analysis; assay type: cell-based
Procedure, shortened: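 MDBK cells infected with BVDV, then treated with various concentrations of the compounds. Cell lysates were run on SDS-PAGE and immunoblotted for the E2 envelope glycoprotein, looking for a mobility shift and lower intensity, with β-actin as internal control.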

[16] = Half life in BALB/c mouse at 5 mg/kg, iv as bolus administration by LC-MS/MS analysis; assay type: ADME, organism-based; details: in vivo; procedure, shortened: as §1
Mus musculus [17] = test: AUC(0 to infinity) in BALB/c mouse at 25 mg/kg, po administered as single dose by LC-MS/MS analysis; assay type: ADME, organism-based; set-up: dose 25 mg/kg, time infinity, route oral; details: in vivo
[18] = Metabolic stability in pooled human liver microsomes assessed as parent compound remaining at 200 uM measured after 60 mins in presence of NADPH and UDPGA by LC-MS/MS analysis; assay type: ADME, microsome; details: read-out: Stability; procedure, shortened: as §4
[19] = Half life in BALB/c mouse at 25 mg/kg, po administered as single dose by LC-MS/MS analysis; assay type: ADME, organism-based; details: in vivo; procedure, shortened: as §1
[20] = Inhibition of pig liver endoplasmic reticulum alpha glucosidase-2 using 4-methylumbelliferyl-alpha-D-glucoside as substrate measured after 60 mins by fluorescence analysis; set-up: species or system Sus scrofa
[21] = Volume of distribution at steady state in BALB/c mouse at 5 mg/kg, iv as bolus administration by LC-MS/MS analysis; assay type: ADME, organism-based; details: in vivo, read-out: Vdss; procedure, shortened: as §1
[22] = Cmax in BALB/c mouse at 5 mg/kg, iv as bolus administration by LC-MS/MS analysis; assay type: ADME, organism-based; set-up: dose 5 mg/kg, route intravenous; details: in vivo; procedure, shortened: as §1
[23] = Metabolic stability in pooled mouse liver microsomes assessed as parent compound remaining at 200 uM measured after 60 mins in presence of NADPH and UDPGA by LC-MS/MS analysis; assay type: ADME, microsome; details: read-out: Stability; procedure, shortened: as §4
Liver [24] = test: Metabolic stability in pooled mouse liver microsomes assessed as parent compound remaining at 200 uM measured after 60 mins by LC-MS/MS analysis; assay type: ADME, microsome; details: microsomes, 1 h, 200 µM; procedure, shortened: as §4
[25] = Metabolic stability in human intestinal S9 fraction assessed as parent compound level at 200 uM measured after 1 hr in presence or absence of NADPH by LC-MS/MS analysis; assay type: ADME, Intestine; details: read-out: Stability
Procedure, shortened: (§5)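 Compounds incubated with intestinal S9 fraction for 1 h. Percent prodrug remaining and percent conversion to the parent were measured.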

[26] = Metabolic stability in mouse intestinal S9 fraction assessed as parent compound level at 200 uM measured after 1 hr in presence or absence of NADPH by LC-MS/MS analysis; assay type: ADME, Intestine; details: read-out: Stability; procedure, shortened: as §5
[27] = Inhibition of endoplasmic reticulum alpha-glucosidase in human Huh7.5 cells infected with DENV assessed as reduction in viral growth by measuring DENV RNA level by qRT-PCR method; assay type: cell-based
Procedure, shortened: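 Huh7.5 cells infected with dengue virus and treated with a concentration series of the compounds (n = 4). DENV RNA was quantified by qRT-PCR and the EC50 was calculated.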

[28] = Metabolic stability in human plasma assessed as parent compound remaining at 5 uM measured after 2 hrs by LC-MS/MS analysis; assay type: ADME, cell-free; details: read-out: Stability; procedure, shortened: as §3
[29] = Cmax in BALB/c mouse at 25 mg/kg, po administered as single dose by LC-MS/MS analysis; assay type: ADME, organism-based; set-up: dose 25 mg/kg, route oral; details: in vivo; procedure, shortened: as §1

OC[C@@H]1[C@@H](O)[C@H](O)[C@@H](O)CN1CCCCCCOc1cc(F)ccc1F
EC50 [1]: 0.5 µM

OC[C@H]1NC[C@H](O)[C@@H](O)[C@@H]1O [DUVOGLUSTAT]
EC50 [1]: 364 µM

CCCCN1C[C@H](O)[C@@H](O)[C@H](O)[C@H]1CO [MIGLUSTAT]
EC50 [1]: 56.4 µM

CCC(O)(CC)CCCCCCN1C[C@H](O)[C@@H](O)[C@H](O)[C@H]1CO
EC50 [1]: 2.2 µM

CC(C)(C)NC(=O)N(CCCCCCN1C[C@H](O)[C@@H](O)[C@H](O)[C@H]1CO)C1CCCCC1
Cmax [2]: 915 ng/mL | Stability [3]: 114% | remaining at 2 h, 5 µM [4]: 93% | Stability [5]: 109% | Stability (Liver [6]): 99% | AUC (Mus musculus [7]): 996 ng·mL·h | t1/2 (Liver [8]): 1.73 h | t1/2 (Liver [9]): 1.57 h | Tmax [10]: 0.25 h | half-life [11]: 5.46 h | IC50 [12]: 0.81 µM | AUC (Mus musculus [13]): 1191 ng·mL·h | clearance [14]: 70 mL/min/kg | Tmax [15]: 0.5 h | inhibition (Bos taurus): Active | half-life [16]: 0.98 h | AUC (Mus musculus [17]): 150 ng·mL·h | remaining at 1 h, 200 µM [18]: 68% | half-life [19]: 5.19 h | IC50 [20]: 27.8 µM | Vd [21]: 2.13 L/kg | Cmax [22]: 2840 ng/mL | remaining at 1 h, 200 µM [23]: 63% | Stability (Liver [24]): 96% | remaining at 1 h, 200 µM [25]: 76 to 95% | EC50 [1]: 1.2 µM | remaining at 1 h, 200 µM [26]: 76 to 95% | EC50 [27]: 4.1 µM | remaining at 2 h, 5 µM [28]: 109% | Cmax [29]: 184 ng/mL

CCCCCCCCCN1C[C@H](O)[C@@H](O)[C@H](O)[C@H]1CO
EC50 [1]: 7.1 µM
